Test [1] in a line: SK-BR-3 cell growth inhibitors, pilot screen, 24 h, human (AID 572;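 active = viability at or below 10% of carrier control in both of two separate runs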;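 note: compound exposure lasted between 18 and 24 h rather than exactly 24 h; 100% = carrier-treated control wells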). The settings on record: SK-BR-3 viability, CellTiter-Glo luminescence, at 10 µM, stronger effect = lower value.
The nature of test [2]: HUVEC growth inhibition – cell-based, human, primary screen (AID 575).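 Note: 100% = median of untreated cell wells with 0.1% DMSO on each plate.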 To be noted: HUVEC proliferation, CellTiter-Glo luminescence, 72 h; at 10 µM; stronger effect = lower value. The gist of the method:
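Test system: HUVEC primary cells. Quantity: 1250 endothelial cells in each well. Dosing: single-point 10 µM, DMSO 0.1% final. Incubation: 72 h treatment at 37 °C. Measured by: CTG luminescence. Control set: DMSO cell controls and MePR drug controls. Plate: collagen-coated 384-well format.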
On the technique in general: In ATP-based viability assays light output follows the ATP content of the culture.

Test [3] is described as follows: growth inhibitors of H69AR lung tumor, primary screen, human, duplicate replicates (AID 580;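 active = viability at or under a set limit in both replicates, limit being median viability minus 3 SD, cut at about 48% in these data, passing the limit was not always enough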;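 note: 100% = mean luminescence of untreated wells and 0% = no signal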). The settings on record: H69AR lung tumor cells viability, ATP luminescence, 72 h; at 10 µM; stronger effect = lower value.
Test [4] in a line: reversal of MRP1-mediated doxorubicin resistance, pilot screen, H69AR cells, doxorubicin co-treatment (AID 601;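 active = viability loss from added drug above about 55%, and viability with drug at most 40%, in both replicates, limit read from the data, passing the limit was not always enough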). The settings on record: CellTiter-Glo, 72 h, at 10 µM; for differential viability (reversal): stronger effect = higher value.
A short description of test [5]: 384-well plate pilot, post-Golgi transport modulator project, inhibition of yeast transport mutant growth (AID 636; in the data active = inhibition above about 31%). The settings on record: absorbance 615 nm, about 18 h, stronger effect = higher value.
The nature of test [6]: growth suppression of yeast trafficking mutant, preliminary HTS, modulators of trafficking downstream of Golgi apparatus project, 1536-format plate, OD 615 nm (AID 637; in the data active = inhibition above about 30%). To be noted: yeast transport mutant growth, absorbance 615 nm, 18 h; stronger effect = higher value.
The mark [7] stands for this setting: H69AR cells + 2 uM doxorubicin, measured here: viability with 2 uM doxorubicin, stronger effect = lower value.
[8] abbreviates: H69AR cells, compound alone cytotoxicity.

The structures appear in SMILES notation. Activity calls are given as the source filed them.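 Rule for the calls, unless noted: active = viability at or below 30% in both replicate assays; inconclusive = viability at or below 30% in just one of the two assays; inactive = the rest.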

Turning to `COc1ccc(CC(=O)Nc2c3c(nn2-c2cccc(Cl)c2)CS(=O)C3)cc1` (centres undefined), the viability in test [1] is 111% (inactive); in test [2], 95.6% (inactive); in test [3], 104% (inactive); in test [4] (setting [7]), 89.5%; in test [4] (setting [8]) it was 104%. The differential viability (reversal) in test [4] (H69AR cells + 2 uM doxorubicin) was 14.5% (inactive). Besides, the inhibition is -2.73% (inactive) in test [5] and -1.97% (inactive) in test [6].

For `COC(=O)c1ccc2c(c1)nc(C)n2CCO`, the viability in test [1] was 104% (inactive); in test [2], 118% (inactive); in test [3], 99.4% (inactive); in test [4] (setting [7]), 90.1%; in test [4] (setting [8]), 99.4%. Moreover, in test [4] (H69AR cells + 2 uM doxorubicin), the differential viability (reversal) is 9.26% (inactive). Moreover, the inhibition was -3.78% (inactive) in test [5] and -2% (inactive) in test [6].

Regarding `CCOC(=O)c1sc2cccc(F)c2c1N`, the viability in test [1] is 105% (inactive); in test [2], 80.8% (inactive); in test [3], 88.1% (inactive); in test [4] (setting [7]), 82.5%; in test [4] (setting [8]) it was 88.1%. The differential viability (reversal) in test [4] (H69AR cells + 2 uM doxorubicin) was 5.58% (inactive). In addition, the inhibition in test [5] was -5.45% (inactive); in test [6], 6.07% (inactive).

With `Cc1ccc(-n2ncc3c(=O)n(CC(=O)N4CCCc5ccccc54)cnc32)cc1C`, the viability in test [1] is 82% (inactive); in test [2] it was 60.5% (inactive); in test [3], 90.8% (inactive); in test [4] (setting [7]), 101%; in test [4] (setting [8]), 90.8%. For the same compound, the differential viability (reversal) in test [4] (H69AR cells + 2 uM doxorubicin) was -10% (inactive). For the same compound, the inhibition in test [5] is 6.08% (inactive); in test [6], -2.73% (inactive).

Consider `CC(=O)[C@H]1CC[C@H]2[C@@H]3CCC4=CC(=O)CC[C@]4(C)[C@H]3[C@H](O)C[C@]12C`, for which the viability in test [1] is 87% (inactive); in test [2] it was 83.6% (inactive); in test [3] it was 100% (inactive); in test [4] (setting [7]) it was 96.6%; in test [4] (setting [8]) it was 100%. Also, the differential viability (reversal) in test [4] (H69AR cells + 2 uM doxorubicin) is 3.85% (inactive). Further, the inhibition in test [5] is 2.08% (inactive); in test [6] it was -6.83% (inactive).

`Cc1cc(S(=O)(=O)N2CCN(c3ncccn3)CC2)ccc1-n1cnnn1`: the viability in test [1] was 94% (inactive); in test [2] it was 120% (inactive); in test [3], 97.1% (inactive); in test [4] (setting [7]) it was 93.7%; in test [4] (setting [8]) it was 97.1%. For the same compound, the differential viability (reversal) in test [4] (H69AR cells + 2 uM doxorubicin) was 3.36% (inactive). The results for the inhibition in test [5] and in test [6] were -2.8% (inactive) and -0.73% (inactive), respectively.

Take `CCOC(=O)c1[nH]c(CSc2nnc(-c3ccncc3)n2CCOC)c(C(=O)OCC)c1C`: the viability is 94% (inactive) in test [1]; 96.7% (inactive) in test [2]; 94.8% (inactive) in test [3]; 90.6% in test [4] (setting [7]); 94.8% in test [4] (setting [8]). The differential viability (reversal) in test [4] (H69AR cells + 2 uM doxorubicin) was 4.23% (inactive). Further, the inhibition in test [5] is -5.19% (inactive); in test [6], 1.31% (inactive).

For the compound `COc1cccc(/C=N/n2c(-c3ccco3)nc3ccccc3c2=O)c1`, the viability in test [1] was 71% (inactive); in test [2] it was 105% (inactive); in test [3], 73.2% (inactive); in test [4] (setting [7]), 85.4%; in test [4] (setting [8]) it was 73.2%. Also, the differential viability (reversal) in test [4] (H69AR cells + 2 uM doxorubicin) was -12.3% (inactive). Also, the figures for the inhibition in test [5] and in test [6] were -6.76% (inactive) and 2.36% (inactive), respectively.

Take `O=C(CSCc1ccc(F)cc1)NC1CCCC1`: the viability is 137% (inactive) in test [1]; 108% (inactive) in test [2]; 95.8% (inactive) in test [3]; 82.2% in test [4] (setting [7]); 95.8% in test [4] (setting [8]). Further, the differential viability (reversal) in test [4] (H69AR cells + 2 uM doxorubicin) is 13.6% (inactive). In addition, the inhibition in test [5] was -3.9% (inactive); in test [6], 4.1% (inactive).

`COC(=O)CCC(=O)Nc1ccc(S(=O)(=O)N2CCCCCC2)cc1`: the viability in test [1] was 103% (inactive); in test [2], 99.2% (inactive); in test [3], 100% (inactive); in test [4] (setting [7]) it was 98.8%; in test [4] (setting [8]) it was 100%. Further, the differential viability (reversal) in test [4] (H69AR cells + 2 uM doxorubicin) was 1.32% (inactive). Further, the inhibition in test [5] was -1.69% (inactive); in test [6] it was 1.15% (inactive).

Regarding `CCn1c(=O)c2cc(S(=O)(=O)NCc3ccccc3)ccc2n(CC)c1=O`, the viability in test [1] was 93% (inactive); in test [2], 62.8% (inactive); in test [3], 19.4% (active); in test [4] (setting [7]) it was 96.5%; in test [4] (setting [8]), 19.4%. The differential viability (reversal) in test [4] (H69AR cells + 2 uM doxorubicin) was -77.1% (inactive). Further, the inhibition was -1.3% (inactive) in test [5] and 18.7% (inactive) in test [6].

Regarding `Cc1c(C)n(C(=O)CN2CCN(c3ccccn3)CC2)c2ccccc12`, the viability in test [1] was 102% (inactive); in test [2], 81.2% (inactive); in test [3], 81.7% (inactive); in test [4] (setting [7]), 82.5%; in test [4] (setting [8]), 81.7%. For the same compound, the differential viability (reversal) in test [4] (H69AR cells + 2 uM doxorubicin) is -0.845% (inactive). Also, the inhibition in test [5] is -5.2% (inactive); in test [6] it was -2.73% (inactive).

Turning to `CC(C)CC(c1nnnn1C(C)(C)C)N1CCN(C2CCCC2)CC1` (centres undefined), the viability is 101% (inactive) in test [1]; 96.6% (inactive) in test [2]; 95.2% (inactive) in test [3]; 84.8% in test [4] (setting [7]); 95.2% in test [4] (setting [8]). For the same compound, the differential viability (reversal) in test [4] (H69AR cells + 2 uM doxorubicin) was 10.4% (inactive). Besides, the inhibition in test [5] is -7.33% (inactive); in test [6] it was 2.91% (inactive).

Turning to `CCOC(=O)N1CCN(C(=O)CN(Cc2ccccc2)S(=O)(=O)c2ccc(OC)c(C)c2)CC1`, the viability was 106% (inactive) in test [1]; 102% (inactive) in test [2]; 94.7% (inactive) in test [3]; 102% in test [4] (setting [7]); 94.7% in test [4] (setting [8]). Moreover, the differential viability (reversal) in test [4] (H69AR cells + 2 uM doxorubicin) was -7.75% (inactive). Further, the values for the inhibition in test [5] and in test [6] were -0.13% (inactive) and -3.45% (inactive), respectively.

With `Cc1ccc(C(O)c2nc3ccccc3n2C(C)C)cc1` (centres undefined), the viability in test [1] is 62% (inactive); in test [2], 101% (inactive); in test [3] it was 91.5% (inactive); in test [4] (setting [7]), 87.8%; in test [4] (setting [8]) it was 91.5%. Further, the differential viability (reversal) in test [4] (H69AR cells + 2 uM doxorubicin) is 3.7% (inactive). In addition, the inhibition in test [5] is -7.53% (inactive); in test [6] it was -5.82% (inactive).

Consider `CC(=O)OCC(=O)[C@H]1CC[C@H]2[C@@H]3CCC4=CC(=O)CC[C@]4(C)[C@H]3CC[C@]12C`, for which the viability in test [1] is 86% (inactive); in test [2], 39.2% (inactive); in test [3] it was 102% (inactive); in test [4] (setting [7]), 102%; in test [4] (setting [8]) it was 102%. Also, the differential viability (reversal) in test [4] (H69AR cells + 2 uM doxorubicin) is -0.2% (inactive). The inhibition in test [5] was -0.91% (inactive); in test [6] it was -3.5% (inactive).

Consider `O=C(Nc1ccc(Cl)c(C(F)(F)F)c1)N1CCCC(O)C1` (centres undefined), for which the viability in test [1] was 98% (inactive); in test [2] it was 107% (inactive); in test [3] it was 105% (inactive); in test [4] (setting [7]), 83.6%; in test [4] (setting [8]) it was 105%. Besides, the differential viability (reversal) in test [4] (H69AR cells + 2 uM doxorubicin) was 20.9% (inactive). Moreover, the inhibition in test [5] is -0.78% (inactive); in test [6], -6.23% (inactive).

`CC1(C)C(c2cccs2)=[N+]([O-])C2(CCCCC/C2=N\O)N1O` (centres undefined): the viability in test [1] was 99% (inactive); in test [2], 101% (inactive); in test [3], 110% (inactive); in test [4] (setting [7]) it was 91.8%; in test [4] (setting [8]), 110%. Moreover, the differential viability (reversal) in test [4] (H69AR cells + 2 uM doxorubicin) was 18.4% (inactive). Also, the values for the inhibition in test [5] and in test [6] were -7.95% (inactive) and -1.27% (inactive), respectively.

A word on the viability: it is a read-out of living cells in per cent, often relative to untreated cells. As a reminder, the inhibition is the change of the read-out against control, counted positive when it falls.

These data come from PubChem BioAssay.
